# Starred links: 1 amine or outer side, 2 acyl side, 3 side chain; linkers in the order of their positions; H or OH if unused. Non-standard residues stand in square brackets, D forms with d. Residues, ends and D or L forms follow the SMILES beside them. Phe(4-NH(5-NH2triazol-3-yl)) = Nc1nc(Nc2ccc(C[C@H](N)C(=O)O)cc2)n[nH]1; X1 = Nc1nc(Nc2ccc(C[C@@H](N[*:1])C(=O)[*:2])cc2)n[nH]1; dPhe(4-Cl) = N[C@H](Cc1ccc(Cl)cc1)C(=O)O; d2Nal = N[C@H](Cc1ccc2ccccc2c1)C(=O)O; Lys(iPr) = CC(C)NCCCC[C@H](N)C(=O)O; d3Pal = N[C@H](Cc1cccnc1)C(=O)O
# Tests used:
# [1] = target: T1, Gonadotropin-releasing hormone receptor (Homo sapiens) (UniProt P30968); test: Antagonist activity at human GnRHR expressed in COS7 cells assessed as inhibition of GnRH-stimulated inositol phosphate production after 2 hrs; type: functional, cell-based; conditions: COS-7, filed as antagonist
# T1 sequence (whole entry): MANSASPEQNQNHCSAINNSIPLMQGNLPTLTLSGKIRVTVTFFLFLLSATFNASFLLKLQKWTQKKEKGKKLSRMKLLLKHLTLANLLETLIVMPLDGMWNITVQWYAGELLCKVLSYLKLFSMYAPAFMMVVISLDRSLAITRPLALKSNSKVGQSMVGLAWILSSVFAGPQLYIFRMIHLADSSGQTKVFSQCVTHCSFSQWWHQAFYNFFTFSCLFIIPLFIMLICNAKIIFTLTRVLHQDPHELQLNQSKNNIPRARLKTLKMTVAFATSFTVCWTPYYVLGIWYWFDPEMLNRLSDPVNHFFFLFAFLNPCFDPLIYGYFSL
# Summary of the method: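 COS-7 cells transiently transfected with WT hGnRH-R cDNA, labelled 18 h at 37 °C with 4 μCi/mL [3H]myo-inositol in inositol-free DMEM. Cells were washed in medium with 5 mM LiCl, then co-incubated 2 h at 37 °C with 10−8 M GnRH plus analogue at 10−8 to 10−5 M. IP was measured by Dowex anion-exchange and scintillation counting. Triplicate, repeated three or more times.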
# [2] = Ratio of IC50 for rat GnRHR to IC50 for human GnRHR in HEK293 cells; type: functional
# [3] = target: T2, Gonadotropin-releasing hormone receptor (Rattus norvegicus, UniProt P30969); test: Antagonist activity at rat GnRHR expressed in HEK293 cells assessed as inhibition of GnRH-induced luciferase response by reporter gene assay; type: functional, cell-based
# T2 sequence (P30969 whole entry): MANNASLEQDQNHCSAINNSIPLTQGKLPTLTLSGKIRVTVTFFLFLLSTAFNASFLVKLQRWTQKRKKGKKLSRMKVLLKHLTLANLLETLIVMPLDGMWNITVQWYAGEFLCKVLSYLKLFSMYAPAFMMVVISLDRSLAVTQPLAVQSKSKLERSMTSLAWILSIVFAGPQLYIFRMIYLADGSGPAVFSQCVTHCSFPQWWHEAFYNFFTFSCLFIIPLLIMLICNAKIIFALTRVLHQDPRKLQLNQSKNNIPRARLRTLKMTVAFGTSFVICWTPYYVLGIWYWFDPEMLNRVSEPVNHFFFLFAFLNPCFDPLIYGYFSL
# Summary of the method: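 Rat GnRHR stably expressed in HEK293 cells, transiently transfected with an NFAT-responsive luciferase reporter, plated after 16 h and assayed next day. Compound in 1% DMSO was given 10 min before 1 nM GnRH (final), ≥5 h at 37 °C, then luminescence. Duplicates at 11 half-log concentrations. IC50 by four-parameter logistic fit, geometric mean of ≥2 experiments.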
# [4] = target: T3, Gonadotropin-releasing hormone receptor (Homo sapiens, UniProt P30968); test: Antagonist activity at human GnRHR expressed in HEK293 cells assessed as inhibition of GnRH-induced luciferase response by reporter gene assay; type: functional, cell-based
# T3 sequence (P30968 whole entry): T1 sequence (whole entry)
# Summary of the method: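 HEK293 cells stably expressing cloned human GnRHR and an LH alpha-subunit-promoter luciferase reporter, plated overnight. Compound in 1% DMSO was added 10 min before GnRH (1 nM final), then ≥5 h at 37 °C, 5% CO2, then luminescence. 11 half-log concentrations in duplicate. IC50 from four-parameter logistic fit, reported as geometric mean of ≥2 experiments.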
# [5] = Solubility in 5% mannitol; type: physicochemical
# Rattus norvegicus [6] = test: Inhibition of plasma testosterone levels in Sprague-Dawley rat at 19.6 uM, sc by enzyme-linked immunosorbent assay; type: functional
# Summary of the method: (§1)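 Intact adult male Sprague-Dawley rats (275–310 g, 3 per group) received subcutaneous mini-pumps for seven days. Solutions were in 1:3 DMSO/water: 19.6 μM (~0.66 nM/day/kg), or 9.8 μM (~0.33 nM/day/kg). Sham-operated controls. Plasma was sampled on days 3–7 and testosterone measured by ELISA. Values are means of days 4–7.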
# Rattus norvegicus [7] = test: Inhibition of plasma testosterone levels in Sprague-Dawley rat at 9.8 uM, sc by enzyme-linked immunosorbent assay; type: functional; summary of the method: as §1
SMILES,Activity [1],Ratio IC50 [2],IC50 [3],IC50 [4],solubility [5] [mg/mL],Plasma testosterone level (Rattus norvegicus [6]) [ng/mL],Activity (Rattus norvegicus [7]) [ng/mL]
CS[C@@H](NC(=O)[C@@H]1CCCN1C(=O)[C@H](CCCCNC(C)C)NC(=O)[C@H](CC(C)C)NC(=O)[C@@H](Cc1ccc(NC(C)=O)cc1)NC(=O)[C@H](Cc1ccc(NC(C)=O)cc1)NC(=O)[C@H](CO)NC(=O)[C@@H](Cc1cccnc1)NC(=O)[C@@H](Cc1ccc(Cl)cc1)NC(=O)[C@@H](Cc1ccc2ccccc2c1)NC(C)=O)C(N)=O,Antagonist,2.83,1.7 nM (antagonist),0.6 nM (antagonist),50,1.97,
CS[C@@H](NC(=O)[C@@H](Cc1cccnc1)NC(=O)[C@@H](Cc1ccc(Cl)cc1)NC(=O)[C@@H](Cc1ccc2ccccc2c1)NC(C)=O)C(=O)N[C@@H](Cc1ccc(NC(C)=O)cc1)C(=O)N[C@H](Cc1ccc(NC(C)=O)cc1)C(=O)N[C@@H](CC(C)C)C(=O)N[C@@H](CCCCNC(C)C)C(=O)N1CCC[C@H]1C(=O)N[C@H](C)C(N)=O,Antagonist,,,25 nM (antagonist),50,,
CS[C@H](NC(=O)[C@@H](Cc1cccnc1)NC(=O)[C@@H](Cc1ccc(Cl)cc1)NC(=O)[C@@H](Cc1ccc2ccccc2c1)NC(C)=O)C(=O)N[C@@H](Cc1ccc(NC(C)=O)cc1)C(=O)N[C@H](Cc1ccc(NC(C)=O)cc1)C(=O)N[C@@H](CC(C)C)C(=O)N[C@@H](CCCCNC(C)C)C(=O)N1CCC[C@H]1C(=O)N[C@H](C)C(N)=O,Antagonist,2,2.4 nM (antagonist),1.2 nM (antagonist),50,1.99,
CC(=O)Nc1ccc(C[C@H](NC(=O)[C@H](CO)NC(=O)[C@@H](Cc2cccnc2)NC(=O)[C@@H](Cc2ccc(Cl)cc2)NC(=O)[C@@H](Cc2ccc3ccccc3c2)NC(C)=O)C(=O)N[C@H](Cc2ccc(NC(C)=O)cc2)C(=O)N[C@@H](SC(C)C)C(=O)N[C@@H](CCCCNC(C)C)C(=O)N2CCC[C@H]2C(=O)N[C@H](C)C(N)=O)cc1,Antagonist,8.07,2.5 nM (antagonist),0.31 nM (antagonist),50,1.59,
CC(=O)Nc1ccc(C[C@H](NC(=O)[C@H](CO)NC(=O)[C@@H](Cc2cccnc2)NC(=O)[C@@H](Cc2ccc(Cl)cc2)NC(=O)[C@H](NC(C)=O)Sc2ccc3ccccc3c2)C(=O)N[C@H](Cc2ccc(NC(C)=O)cc2)C(=O)N[C@@H](CC(C)C)C(=O)N[C@@H](CCCCNC(C)C)C(=O)N2CCC[C@H]2C(=O)N[C@H](C)C(N)=O)cc1,Antagonist,6.03,4.4 nM (antagonist),0.73 nM (antagonist),50,1.03,
CC(=O)Nc1ccc(C[C@H](NC(=O)[C@H](CO)NC(=O)[C@@H](Cc2cccnc2)NC(=O)[C@@H](Cc2ccc(Cl)cc2)NC(=O)[C@@H](Cc2ccc3ccccc3c2)NC(C)=O)C(=O)N[C@H](Cc2ccc(NC(C)=O)cc2)C(=O)N[C@H](C(=O)N[C@@H](CCCCNC(C)C)C(=O)N2CCC[C@H]2C(=O)N[C@H](C)C(N)=O)[S+]([O-])C(C)C)cc1 (some centres not stated),,2.67,3.2 nM (antagonist),1.2 nM (antagonist),50,3.22,
CC(=O)Nc1ccc(C[C@H](NC(=O)[C@H](CO)NC(=O)[C@@H](Cc2cccnc2)NC(=O)[C@@H](Cc2ccc(Cl)cc2)NC(=O)[C@@H](Cc2ccc3ccccc3c2)NC(C)=O)C(=O)N[C@H](Cc2ccc(NC(C)=O)cc2)C(=O)N[C@@H](CC(C)C)C(=O)N[C@@H](CCCCNC(C)C)C(=O)N2CCC[C@H]2C(=O)N[C@H](C)C(N)=O)cc1 [ACYLINE],Antagonist,2.89,1.5 nM (antagonist),0.52 nM (antagonist),50,0.69,
CS[C@H](NC(=O)[C@@H]1CCCN1C(=O)[C@H](CCCCNC(C)C)NC(=O)[C@H](CC(C)C)NC(=O)[C@@H](Cc1ccc(NC(C)=O)cc1)NC(=O)[C@H](Cc1ccc(NC(C)=O)cc1)NC(=O)[C@H](CO)NC(=O)[C@@H](Cc1cccnc1)NC(=O)[C@@H](Cc1ccc(Cl)cc1)NC(=O)[C@@H](Cc1ccc2ccccc2c1)NC(C)=O)C(N)=O,Antagonist,2.13,1.7 nM (antagonist),0.8 nM (antagonist),50,2.21,
CC(=O)N[C@H](Cc1ccc2ccccc2c1)C(=O)N[C@H](Cc1ccc(Cl)cc1)C(=O)N[C@H](Cc1cccnc1)C(=O)N[C@@H](CO)C(=O)N[C@@H](Cc1ccc(Nc2n[nH]c(N)n2)cc1)C(=O)N[C@H](Cc1ccc(Nc2n[nH]c(N)n2)cc1)C(=O)N[C@@H](CC(C)C)C(=O)N[C@@H](CCCCNC(C)C)C(=O)N1CCC[C@H]1C(=O)N[C@H](C)C(N)=O.CC(=O)O [PRAZARELIX ACETATE] (Ac-[d2Nal][dPhe(4-Cl)][d3Pal]S[Phe(4-NH(5-NH2triazol-3-yl))][X1]L[Lys(iPr)]P[dA]-NH2),,1.03,1.4 nM (antagonist),1.36 nM (antagonist),50,0.32,1.39
CC(=O)Nc1ccc(C[C@H](NC(=O)[C@H](CO)NC(=O)[C@@H](Cc2cccnc2)NC(=O)[C@@H](Cc2ccc(Cl)cc2)NC(=O)[C@@H](Cc2ccc3ccccc3c2)NC(C)=O)C(=O)N[C@H](Cc2ccc(NC(C)=O)cc2)C(=O)N[C@H](SC(C)C)C(=O)N[C@@H](CCCCNC(C)C)C(=O)N2CCC[C@H]2C(=O)N[C@H](C)C(N)=O)cc1,Antagonist,,,0.81 nM (antagonist),50,,
CC(=O)Nc1ccc(C[C@H](NC(=O)[C@H](NC(=O)[C@@H](Cc2cccnc2)NC(=O)[C@@H](Cc2ccc(Cl)cc2)NC(=O)[C@@H](Cc2ccc3ccccc3c2)NC(C)=O)[S+](C)[O-])C(=O)N[C@H](Cc2ccc(NC(C)=O)cc2)C(=O)N[C@@H](CC(C)C)C(=O)N[C@@H](CCCCNC(C)C)C(=O)N2CCC[C@H]2C(=O)N[C@H](C)C(N)=O)cc1 (some centres not stated),,,,6.9 nM (antagonist),50,,
CC(=O)Nc1ccc(C[C@H](NC(=O)[C@H](CO)NC(=O)[C@@H](Cc2cccnc2)NC(=O)[C@@H](Cc2ccc(Cl)cc2)NC(=O)[C@@H](Cc2ccc3ccccc3c2)NC(C)=O)C(=O)N[C@H](Cc2ccc(NC(C)=O)cc2)C(=O)N[C@@H](CC(C)C)C(=O)N[C@@H](CCCCNC(C)C)C(=O)N2CCC[C@H]2C(=O)N[C@H](C(N)=O)[S+](C)[O-])cc1 (some centres not stated),,,,0.87 nM (antagonist),50,,

# Reference: ChEMBL document CHEMBL1147132, “Structure-activity relationship studies of gonadotropin-releasing hormone antagonists containing S-aryl/alkyl norcysteines and their oxidized derivatives” (J Med Chem, 2007)
